We go through 14 compounds from ChEMBL document CHEMBL1128421, “(Piperidinylalkoxy)chromones: novel antihistamines with additional antagonistic activity against leukotriene D4” (J Med Chem, 1995).

pIC50, pKd: −log10 of the molar value. The source made the active and inactive calls. The rule behind the calls is not given here.

Experiment [1] is filed under the species Cavia porcellus. In words: Compound was evaluated for inhibition of contraction in guinea pig ileum induced by leukotriene D4 (LTD4). The class given is functional, organism-based. The essentials:
(§1)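 Isolated guinea pig ileum strip in Krebs buffer at 37 °C, continuously bubbled with 95% O2–5% CO2. After washing, the strip was pre-incubated with compound for 30 min before LTD4 challenge. Contraction was induced by LTD4 at 10 nM. The value reported is the antagonist concentration giving 50% of maximal inhibition. Means ± SD of ≥3 independent experiments.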

Experiment [2] is filed under the species Cavia porcellus. Description: Compound was evaluated for antihistaminic activity against isolated guinea pig ileum. The class given is functional. The essentials: (§2)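 Isolated guinea pig ileum segment (about 2 cm) in an organ bath of Krebs buffer at 37 °C, bubbled with 95% O2–5% CO2. Three cumulative histamine dose-response curves were run first, starting at 10 nM. After washing, the strip was exposed to compound for 30 min and the curve repeated. KB was derived by Cheng–Prusoff. Means ± SD of ≥3 independent experiments.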

For experiment [3], the species on record is Cavia porcellus. Description: Compound was evaluated for inhibition of [3H]LTD4 binding in guinea pig lung membrane fragments.
Experiment [4] has as its target T1, Cysteinyl leukotriene receptor 1 (Cavia porcellus, UniProt Q2NNR5).
T1 sequence (Q2NNR5 whole entry): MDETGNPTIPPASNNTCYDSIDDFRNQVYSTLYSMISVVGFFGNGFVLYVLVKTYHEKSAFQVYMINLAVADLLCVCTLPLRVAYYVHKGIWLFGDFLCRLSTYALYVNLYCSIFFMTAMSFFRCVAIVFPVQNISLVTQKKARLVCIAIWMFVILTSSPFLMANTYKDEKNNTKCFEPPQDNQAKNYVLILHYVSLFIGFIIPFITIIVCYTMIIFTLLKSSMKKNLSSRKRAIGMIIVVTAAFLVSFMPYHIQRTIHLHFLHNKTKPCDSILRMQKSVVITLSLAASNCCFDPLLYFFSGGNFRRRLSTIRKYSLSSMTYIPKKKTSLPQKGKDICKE
In words: Dissociation constant was determined against Cysteinyl leukotriene D4 receptor of guinea pig lung membranes using radioligand binding assays. The class given is tissue-based.

In experiment [5] the target is T2, Histamine H1 receptor (Cavia porcellus, UniProt P31389). In words: Dissociation constant was determined against H1 receptor of guinea pig lung membranes using radioligand binding assays. The class given is tissue-based. The essentials:
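Guinea pig lung membranes were incubated with 0.5 nM [3H]mepyramine and compound at 37 °C in 50 mM Na-K phosphate, pH 7.5. Nonspecific binding was defined with (-)-dimethindene. The reaction was stopped with ice-cold buffer, then filtered on GF/C and counted by scintillation. KB by Cheng–Prusoff; means of two independent assays in triplicate.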

Experiment [6] is filed under the species Cavia porcellus. Description: Compound was evaluated for antihistaminic activity against isolated guinea pig ileum; Not active. The class given is functional. In a few lines: as §2
Experiment [7] deals with T2, Histamine H1 receptor. Description: dissociation constant was determined against H1 receptor of guinea pig lung membranes using radioligand binding assays. The class given is tissue-based. In a few lines:
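Guinea pig lung membranes were incubated with 0.5 nM [3H]mepyramine and compound at 37 °C in 50 mM Na-K phosphate, pH 7.5. Nonspecific binding was defined with (-)-dimethindene. The reaction was stopped with ice-cold buffer, then filtered on GF/C and counted by scintillation. Radioligand KD was 3.30 nM. KB by Cheng–Prusoff; means of two independent assays in triplicate.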

The species named for experiment [8] is Cavia porcellus. In words: Compound was evaluated for inhibition of contraction in guinea pig ileum induced by leukotriene D4 (LTD4); Not active. The class given is functional, organism-based. In a few lines: as §1

T2 sequence (P31389 whole entry): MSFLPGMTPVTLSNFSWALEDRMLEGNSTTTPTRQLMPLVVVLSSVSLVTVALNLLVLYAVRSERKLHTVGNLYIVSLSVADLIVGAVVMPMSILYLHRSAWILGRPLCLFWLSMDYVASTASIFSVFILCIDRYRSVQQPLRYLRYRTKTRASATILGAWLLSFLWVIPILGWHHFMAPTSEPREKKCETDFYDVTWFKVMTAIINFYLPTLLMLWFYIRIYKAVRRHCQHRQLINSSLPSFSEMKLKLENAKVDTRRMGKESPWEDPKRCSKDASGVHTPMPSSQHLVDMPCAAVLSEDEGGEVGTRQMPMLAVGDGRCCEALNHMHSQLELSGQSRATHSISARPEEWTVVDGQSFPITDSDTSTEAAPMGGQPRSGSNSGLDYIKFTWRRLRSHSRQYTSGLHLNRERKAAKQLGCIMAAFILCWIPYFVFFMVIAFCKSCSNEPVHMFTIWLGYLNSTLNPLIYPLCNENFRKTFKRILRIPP

The term pIC50 denotes the negative decadic logarithm of the IC50, by convention in mol/L. Read a low pIC50 as a large IC50. In experiment [1], `O=C(O)c1cc(=O)c2ccc(OCCCCCCN3CCC(OC(c4ccccc4)c4ccccc4)CC3)cc2o1` gave a pIC50 of 4.32. For the same compound, the Kb in experiment [2] (Cavia porcellus, Ileum) was 5.13 nM.
The matching figures for `O=C(O)c1cc(=O)c2ccc(OCCCCN3CCC(OC(c4ccccc4)c4ccccc4)CC3)cc2o1`: 5.00 and 7.08 nM.
The matching figures for `O=C(O)c1cc(=O)c2cc(OCCCN3CCC(C(O)(c4ccccc4)c4ccccc4)CC3)ccc2o1`: below 4.00 and 3.8 nM.
For the compound `Cc1ccc(C(OC2CCN(CCCOc3ccc4c(=O)cc(C(=O)O)oc4c3)CC2)c2ccccc2)cc1` (stereo in doubt; 1j), the Kb in experiment [2] was determined as 2.24 nM. Besides, the pIC50 in experiment [3] is 3.67.
For `O=C(O)c1cc(=O)c2ccc(OCCCN3CCC(=C(c4ccccc4)c4ccccc4)CC3)cc2o1`, the pIC50 in experiment [1] was 4.69. Moreover, the Kb in experiment [2] (Cavia porcellus, Ileum) was 16.2 nM.
Regarding `Cc1ccc(C(OC2CCN(CCCOc3ccc4c(=O)cc(C(=O)O)oc4c3)CC2)c2ccccc2)cc1` (stereo in doubt; 1i), in experiment [2], the Kb was found to be 12.3 nM. The pIC50 in experiment [3] was 4.78.
Take `O=C(O)c1cc(=O)c2ccc(OCCCCCN3CCC(OC(c4ccccc4)c4ccccc4)CC3)cc2o1`: the pIC50 in experiment [1] was 4.74. In experiment [2] (Cavia porcellus, Ileum), this compound returned a Kb of 17 nM.
Broadly, the pKd is the Kd on a negative log10 scale, so that one unit is a factor of ten. Read a low pKd as a large Kd. With `O=C(O)c1cc(=O)c2cc(OCCCN3CCC(=C(c4ccccc4)c4ccccc4)CC3)ccc2o1`, the pKd is 5.37 in experiment [4] and 8.22 in experiment [5]. Further, the pIC50 in experiment [1] is 6.19. The compound also yielded a Kb in experiment [2] (Cavia porcellus, Ileum) of 5.75 nM.
In experiment [1], `O=c1cc(C2N=NN=N2)oc2cc(OCCCN3CCC(C(O)(c4ccccc4)c4ccccc4)CC3)ccc12` gave a pIC50 of 4.25. This compound also showed a Kb in experiment [2] (Cavia porcellus, Ileum) of 1.7 nM.
The matching figures for `O=C(O)c1cc(=O)c2ccc(OCCCN3CCC(C(O)(c4ccccc4)c4ccccc4)CC3)cc2o1`: 4.64 and 5.25 nM.
With `CCCc1c(OCC(O)COc2ccc3c(=O)cc(C(=O)O)oc3c2CCC)ccc(C(C)=O)c1O` (stereo unspecified) [FPL-55712], the Kb entry in experiment [6] is “inactive”. In experiment [1], this compound had a pIC50 of 6.92.
Consider `O=c1cc(C2N=NN=N2)oc2cc(OCCCN3CCC(=C(c4ccccc4)c4ccccc4)CC3)ccc12`, for which the pKd in experiment [4] was 5.63; in experiment [7], 8.23. This compound also showed a pIC50 in experiment [1] of 6.72. Moreover, the Kb in experiment [2] (Cavia porcellus, Ileum) is 3.63 nM.
In the case of `O=C(O)c1cc(=O)c2ccc(OCCCN3CCC(OC(c4ccccc4)c4ccccc4)CC3)cc2o1`, the pIC50 in experiment [1] was 5.84. Also, the Kb in experiment [2] (Cavia porcellus, Ileum) is 9.12 nM.
For the compound `CC(C)(C)c1ccc(C(O)CCCN2CCC(C(O)(c3ccccc3)c3ccccc3)CC2)cc1` (stereo unspecified) [TERFENADINE], the IC50 result in experiment [8] is “Not Active”.
